Experimental data reported in ChEMBL document CHEMBL4002590, “Design and Synthesis of a Pan-Janus Kinase Inhibitor Clinical Candidate (PF-06263276) Suitable for Inhaled and Topical Delivery for the Treatment of Inflammatory Diseases of the Lungs and Skin” (J Med Chem, 2017).
The source made the active and inactive calls. No cut-off for these calls is given here.

Columns and labels:
[1] = target: Aurora kinase A (Homo sapiens) (UniProt O14965); test: Inhibition of recombinant human AurA/Aur 2 kinase expressed in insect Sf21 cells at 10 uM using Ulight-RRRSLLE substrate after 15 mins by LANCE assay
Method in brief: (§1)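 Single-point screen at 10 μM within a broad panel of radioligand binding and enzyme inhibition assays covering receptors, transporters, enzymes and ion channels.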

[2] = Plasma protein binding in dog at 0.1 mg/kg, iv administered as 30 mins infusion; assay type: ADME, organism-based, Canis lupus familiaris; settings: read-out: PPB
[3] = Lipophilicity, logD of the compound by shake flask method; assay type: physicochemical; settings: octanol/water
Method in brief: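 log D measured by the shake flask method.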

Canis familiaris = test: Unbound clearance in dog at 0.1 mg/kg, iv administered as 30 mins infusion; assay type: ADME, organism-based, Canis lupus familiaris; settings: in vivo, 0.5 h
[4] = Volume of distribution at steady state in dog at 0.1 mg/kg, iv administered as 30 mins infusion; assay type: ADME, organism-based, Canis lupus familiaris; settings: in vivo, read-out: Vdss
JAK2/JAK1 (Homo sapiens) = JAK2/JAK1 (Homo sapiens) (UniProt P23458+O60674)
[5] = target: Acetylcholinesterase (Homo sapiens) (UniProt P22303); test: Inhibition of recombinant human acetylcholinesterase expressed in HEK-293 cells at 10 uM using acetylthiocholine substrate after 30 mins by photometry; assay type: cell-based; method in brief: as §1
Mus musculus [6] = test: In vivo inhibition of JAK2/TYK2 in Balb/c mouse model of IL-23 induced inflammation assessed as reduction of ear swelling pretreated topically as 4 % solution bid on ear for 12 consecutive days followed by IL-23 stimulation at 2 hrs post compound treatment on day 2, 4, 7, 9 and 11; assay type: functional
Method in brief: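 Mouse ear dermal model: compound applied topically as a 4% solution in propylene glycol 30, PEG400 30, dimethyl isosorbide 10, glycerin 25.9, BHA 0.1 (% wt/wt); repeated IL-23 ear injections, with ear swelling followed over 11 days.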

hERG (KCNH2) = hERG (KCNH2) (Homo sapiens, UniProt Q12809); test: Inhibition of human ERG at 1 uM
Method in brief: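 hERG potassium current measured with compound at 1 μM.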

Rattus norvegicus [7] = test: Intrinsic clearance in rat at 0.5 mg/kg, iv; assay type: ADME, organism-based; settings: in vivo
Mus musculus [8] = test: In vivo inhibition of JAK1/JAK2 in […] dosed Balb/c mouse assessed as inhibition of IL-6 induced STAT3 phosphorylation in lungs pretreated for 15 mins followed by IL-6 stimulation measured after 30 mins by ELISA; assay type: functional
Method in brief: (§2)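 Intratracheal dosing in mouse, then IL-6 given i.t.; phosphorylated STAT3 quantified in lung. Percent inhibition ± 95% CI from the difference in geometric means between vehicle/IL-6 and vehicle/saline groups; N = 6.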

[9] = Chemical stability in pH 8 solution at 40 degC after 1 to 2 days; assay type: physicochemical; settings: buffer
Method in brief: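 Hydrolytic stability followed over 1–2 days at pH 8.0 and 40 °C; percent degradation recorded.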

Mus musculus [10] = test: In vivo inhibition of JAK2 homodimer in Balb/c mouse assessed as inhibition of GM-CSF induced STAT5 phosphorylation in blood at 100 ug, it for 12 consecutive days; assay type: functional
Method in brief: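 After i.t. dosing in mouse, GM-CSF-induced phosphorylated STAT5 measured in blood; percent inhibition ± 95% CI from geometric means versus vehicle groups; N = 3.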

Mus musculus [11] = test: In vivo inhibition of JAK1/JAK2 in Balb/c mouse assessed as inhibition of IL-6 induced STAT3 phosphorylation in lungs at 10 ug, it pretreated for 15 mins followed by IL-6 stimulation measured after 30 mins by ELISA relative to control; assay type: functional; method in brief: as §2
[12] = target: Non-receptor tyrosine-protein kinase TYK2 (Homo sapiens, UniProt P29597); test: Inhibition of Tyk2 (unknown origin) using peptide substrate preincubated for 60 mins followed by substrate addition and measured after 60 mins by microfluidic assay
Method in brief: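 Caliper microfluidic assay of peptide-substrate phosphorylation by the relevant JAK enzyme, run at 1 mM ATP; IC50 values are geometric means of at least three determinations.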

Rattus norvegicus [13] = test: Unbound clearance in rat at 0.5 mg/kg, iv; assay type: ADME, organism-based; settings: in vivo
[14] = target: Alpha-2B adrenergic receptor (Homo sapiens) (UniProt P18089); test: Antagonist activity at recombinant human alpha 2B adrenergic receptor expressed in HEK293 cells assessed as inhibition of dexmedetomidine-induced cAMP accumulation at 10 uM after 30 mins by HTRF method; assay type: functional, cell-based
JAK3/JAK1 (Homo sapiens) = JAK3/JAK1 (Homo sapiens) (UniProt P52333+P23458)
[15] = target: Tyrosine-protein kinase Lck (Homo sapiens) (UniProt P06239); test: Inhibition of recombinant human Lck kinase expressed in insect Sf21 cells at 10 uM using Ulight-Poly GAT[EAY(1:1:1)]n as substrate after 10 mins by LANCE assay; method in brief: as §1
JAK1/TYK2 (Homo sapiens) = JAK1/TYK2 (Homo sapiens) (UniProt P23458+P29597)
Mus musculus [16] = test: In vivo receptor occupancy at JAK1 in Balb/c mouse lungs at 10 to 100 ug, it measured after 4 hrs; assay type: functional, organism-based
Method in brief: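 JAK1 target occupancy in mouse lung measured over time after i.t. administration of 10 μg or 100 μg.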

[17] = target: Tyrosine-protein kinase JAK2 (Homo sapiens, UniProt O60674)
[18] = Volume of distribution at steady state in rat at 0.5 mg/kg, iv; assay type: ADME, organism-based; settings: in vivo, read-out: Vdss
[19] = Chemical stability at room temperature up to 6 weeks; assay type: physicochemical; settings: 1008 h
Method in brief: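 Crystalline solid stored at room temperature and at 40 °C/75% relative humidity for up to 6 weeks; chemical stability assessed.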

[20] = Chemical stability in pH 8 solution at 40 degC up to 6 weeks; assay type: physicochemical; settings: buffer, pH 8, 1008 h
Salmonella typhimurium = test: Genotoxicity in Salmonella typhimurium by Ames test; assay type: toxicity; settings: salmonella enterica subsp. enterica serovar typhimurium
Rattus norvegicus [21] = species: Rattus norvegicus; test: Displacement of [3H]batrachotoxinin from rat cerebral cortex sodium channel site-2 at 10 uM after 60 mins by scintillation counting method relative to control; method in brief: as §1

Chain of Non-receptor tyrosine-protein kinase TYK2 (P29597 whole entry): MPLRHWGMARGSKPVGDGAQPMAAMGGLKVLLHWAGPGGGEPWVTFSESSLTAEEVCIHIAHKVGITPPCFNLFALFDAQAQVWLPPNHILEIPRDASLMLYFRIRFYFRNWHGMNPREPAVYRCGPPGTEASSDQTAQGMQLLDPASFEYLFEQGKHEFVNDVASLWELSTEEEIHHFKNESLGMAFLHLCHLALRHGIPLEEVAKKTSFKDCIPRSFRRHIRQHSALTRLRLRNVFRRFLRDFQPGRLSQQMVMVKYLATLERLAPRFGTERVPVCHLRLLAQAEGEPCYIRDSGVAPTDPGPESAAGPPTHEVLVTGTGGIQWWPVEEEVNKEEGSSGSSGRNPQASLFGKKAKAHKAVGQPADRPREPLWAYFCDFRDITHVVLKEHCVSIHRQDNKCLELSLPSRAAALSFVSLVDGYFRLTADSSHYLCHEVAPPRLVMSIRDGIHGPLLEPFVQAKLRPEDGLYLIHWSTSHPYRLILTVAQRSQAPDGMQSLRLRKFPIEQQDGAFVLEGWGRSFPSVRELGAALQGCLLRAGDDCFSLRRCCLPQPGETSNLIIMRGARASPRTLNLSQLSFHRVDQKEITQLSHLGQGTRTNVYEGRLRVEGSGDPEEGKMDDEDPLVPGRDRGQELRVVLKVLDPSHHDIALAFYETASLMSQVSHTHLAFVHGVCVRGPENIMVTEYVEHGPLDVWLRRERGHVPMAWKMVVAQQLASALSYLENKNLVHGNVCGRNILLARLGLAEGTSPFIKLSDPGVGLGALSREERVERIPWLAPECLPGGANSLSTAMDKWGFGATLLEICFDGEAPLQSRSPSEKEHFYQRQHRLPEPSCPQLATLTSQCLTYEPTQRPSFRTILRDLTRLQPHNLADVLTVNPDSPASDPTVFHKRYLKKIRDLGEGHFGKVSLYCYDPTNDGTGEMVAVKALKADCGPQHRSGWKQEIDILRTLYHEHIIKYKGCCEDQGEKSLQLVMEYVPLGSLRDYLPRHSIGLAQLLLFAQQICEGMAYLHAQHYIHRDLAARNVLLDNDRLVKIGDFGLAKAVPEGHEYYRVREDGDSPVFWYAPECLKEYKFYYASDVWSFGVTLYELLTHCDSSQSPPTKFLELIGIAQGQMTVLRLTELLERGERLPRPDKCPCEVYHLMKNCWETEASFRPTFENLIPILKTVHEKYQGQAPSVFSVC
Chain of Tyrosine-protein kinase JAK2 (O60674 whole entry): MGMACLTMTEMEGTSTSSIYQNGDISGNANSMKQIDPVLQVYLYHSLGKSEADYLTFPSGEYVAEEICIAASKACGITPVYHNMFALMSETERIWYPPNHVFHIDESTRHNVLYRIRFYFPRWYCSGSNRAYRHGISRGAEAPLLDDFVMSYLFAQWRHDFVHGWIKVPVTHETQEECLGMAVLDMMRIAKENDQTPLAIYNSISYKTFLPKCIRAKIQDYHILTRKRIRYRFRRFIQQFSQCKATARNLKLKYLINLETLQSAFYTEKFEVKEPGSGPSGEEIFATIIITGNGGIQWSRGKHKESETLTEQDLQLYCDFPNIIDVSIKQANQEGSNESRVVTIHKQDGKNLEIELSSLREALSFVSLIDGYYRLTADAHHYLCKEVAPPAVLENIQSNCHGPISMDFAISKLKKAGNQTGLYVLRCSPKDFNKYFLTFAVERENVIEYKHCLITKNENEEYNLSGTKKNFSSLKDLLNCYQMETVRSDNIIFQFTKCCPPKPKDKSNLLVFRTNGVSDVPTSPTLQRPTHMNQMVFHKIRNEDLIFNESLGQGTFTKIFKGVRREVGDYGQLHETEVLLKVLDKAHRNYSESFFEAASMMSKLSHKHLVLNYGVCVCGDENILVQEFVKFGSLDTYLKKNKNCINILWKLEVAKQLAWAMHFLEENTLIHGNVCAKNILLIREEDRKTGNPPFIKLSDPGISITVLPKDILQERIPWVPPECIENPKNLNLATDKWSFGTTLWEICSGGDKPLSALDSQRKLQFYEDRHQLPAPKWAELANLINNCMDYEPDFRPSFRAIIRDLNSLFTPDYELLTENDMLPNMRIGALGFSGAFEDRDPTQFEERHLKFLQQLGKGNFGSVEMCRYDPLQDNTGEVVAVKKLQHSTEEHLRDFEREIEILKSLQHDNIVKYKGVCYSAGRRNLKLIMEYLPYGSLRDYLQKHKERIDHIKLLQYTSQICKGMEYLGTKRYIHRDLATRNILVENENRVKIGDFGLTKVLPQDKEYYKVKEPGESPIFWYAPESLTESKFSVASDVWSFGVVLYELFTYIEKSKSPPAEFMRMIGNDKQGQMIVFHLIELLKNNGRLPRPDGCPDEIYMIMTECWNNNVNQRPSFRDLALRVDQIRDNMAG
Chain of Alpha-2B adrenergic receptor (Homo sapiens) (P18089 whole entry): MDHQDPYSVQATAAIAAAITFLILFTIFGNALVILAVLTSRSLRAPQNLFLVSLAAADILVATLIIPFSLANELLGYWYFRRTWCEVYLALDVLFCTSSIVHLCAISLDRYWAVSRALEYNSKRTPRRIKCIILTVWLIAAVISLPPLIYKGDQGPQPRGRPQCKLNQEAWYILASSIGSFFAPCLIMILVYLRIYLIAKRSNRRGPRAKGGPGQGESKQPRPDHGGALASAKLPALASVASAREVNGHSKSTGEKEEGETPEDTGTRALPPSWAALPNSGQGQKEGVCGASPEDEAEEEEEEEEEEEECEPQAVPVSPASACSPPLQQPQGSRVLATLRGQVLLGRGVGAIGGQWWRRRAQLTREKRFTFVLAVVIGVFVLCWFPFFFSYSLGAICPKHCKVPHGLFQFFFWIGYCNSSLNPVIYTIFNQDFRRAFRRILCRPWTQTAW
Chain of Tyrosine-protein kinase Lck (Homo sapiens) (P06239 2-509 limits assumed): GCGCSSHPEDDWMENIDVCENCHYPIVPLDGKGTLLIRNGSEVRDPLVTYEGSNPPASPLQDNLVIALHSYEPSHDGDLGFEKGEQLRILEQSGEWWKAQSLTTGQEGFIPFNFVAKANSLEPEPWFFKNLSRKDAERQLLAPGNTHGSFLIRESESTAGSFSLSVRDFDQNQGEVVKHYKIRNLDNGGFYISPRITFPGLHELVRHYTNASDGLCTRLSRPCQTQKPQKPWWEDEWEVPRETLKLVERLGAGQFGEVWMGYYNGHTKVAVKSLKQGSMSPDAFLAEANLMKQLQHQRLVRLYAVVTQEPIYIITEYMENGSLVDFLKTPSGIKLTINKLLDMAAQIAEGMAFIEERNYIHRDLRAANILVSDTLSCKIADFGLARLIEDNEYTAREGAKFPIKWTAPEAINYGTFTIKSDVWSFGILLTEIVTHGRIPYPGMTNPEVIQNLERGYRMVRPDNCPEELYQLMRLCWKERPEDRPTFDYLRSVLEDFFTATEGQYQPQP
Chain of Acetylcholinesterase (Homo sapiens) (P22303 whole entry): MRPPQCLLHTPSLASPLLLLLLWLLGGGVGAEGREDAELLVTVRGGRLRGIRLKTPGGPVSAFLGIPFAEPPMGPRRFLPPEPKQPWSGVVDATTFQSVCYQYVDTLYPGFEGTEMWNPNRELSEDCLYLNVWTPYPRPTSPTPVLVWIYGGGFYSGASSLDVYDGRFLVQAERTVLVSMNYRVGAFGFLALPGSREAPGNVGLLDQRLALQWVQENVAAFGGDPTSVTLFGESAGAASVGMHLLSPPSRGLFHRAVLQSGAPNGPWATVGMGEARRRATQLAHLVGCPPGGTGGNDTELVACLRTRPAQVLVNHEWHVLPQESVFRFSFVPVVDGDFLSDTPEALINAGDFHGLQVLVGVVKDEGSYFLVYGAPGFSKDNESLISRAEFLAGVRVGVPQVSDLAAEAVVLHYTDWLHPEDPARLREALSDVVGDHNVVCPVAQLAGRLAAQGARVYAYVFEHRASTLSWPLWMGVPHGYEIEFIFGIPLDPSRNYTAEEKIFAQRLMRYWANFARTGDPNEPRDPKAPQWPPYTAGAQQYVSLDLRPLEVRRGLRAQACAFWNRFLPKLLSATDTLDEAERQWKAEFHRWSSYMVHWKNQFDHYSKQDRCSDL
Chain of Aurora kinase A (Homo sapiens) (O14965 whole entry): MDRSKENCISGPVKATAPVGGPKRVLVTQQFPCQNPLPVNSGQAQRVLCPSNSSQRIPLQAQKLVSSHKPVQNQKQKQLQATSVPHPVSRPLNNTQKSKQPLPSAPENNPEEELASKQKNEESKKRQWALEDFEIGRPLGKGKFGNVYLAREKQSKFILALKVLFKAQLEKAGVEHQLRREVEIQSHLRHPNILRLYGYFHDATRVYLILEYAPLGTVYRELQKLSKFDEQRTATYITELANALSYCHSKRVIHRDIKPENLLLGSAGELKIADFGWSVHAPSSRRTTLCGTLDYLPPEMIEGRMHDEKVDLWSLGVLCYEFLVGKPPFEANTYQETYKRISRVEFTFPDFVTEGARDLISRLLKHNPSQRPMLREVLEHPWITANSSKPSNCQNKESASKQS

`CCc1cc(O)c(F)cc1-c1ccc2c(-c3nc4c([nH]3)CCN(C(=O)c3cnc(N5CCCCC5)cn3)C4)n[nH]c2c1` showed an inhibition [1] greater than 50%, a fraction unbound at 0.5 h [2] of no more than 0.001 and a logD [3] of 3.9. For the same compound, the CL free (Canis familiaris) was greater than 1080 L/h/kg, the Vd [4] was 1 L/kg and the fIC50 (JAK2/JAK1 (Homo sapiens)) was 2.1 nM. The inhibition [5] was greater than 50%, the “inhibition (INH)” value (Mus musculus [6]) was 48% and the inhibition at 1 µM (hERG (KCNH2)) was less than 1%. The CL (Rattus norvegicus [7]) was 2.88 L/h/kg, the ED50 (Mus musculus [8]) was 3 µg and the inhibition (Mus musculus [8]) was “Dose-dependent effect”. The Stability [9] was “Stable”, the “inhibition (INH)” value (Mus musculus [10]) was less than 50% and the “inhibition (INH)” value (Mus musculus [11]) was 100%. For the same compound, the IC50 [12] was 29.7 nM, the CL free (Rattus norvegicus [13]) was greater than 2880 L/h/kg and the inhibition [14] was greater than 50%. It also gave a fIC50 (JAK3/JAK1 (Homo sapiens)) of 1.8 nM, an inhibition [15] greater than 50% and a fIC50 (JAK1/TYK2 (Homo sapiens)) of 4.2 nM. For the same compound, the Activity (Mus musculus [16]) was “Active”, the fIC50 [17] was 5.2 nM and the Vd [18] was 0.8 L/kg. For the same compound, the Stability [19] was “Stable”, the Stability [20] was “Stable” and the Activity (Salmonella typhimurium) was “Non-Toxic”. The inhibition (Rattus norvegicus [21]) was greater than 50%.
